Experimental data: ChEMBL document CHEMBL1136517, “Optimization of alpha-acylaminoketone ecdysone agonists for control of gene expression” (Bioorg Med Chem Lett, 2003)

Assays:
[1] = molecular target: T1, Ecdysone receptor (Choristoneura fumiferana) (UniProt O77240); assay: Ratio of maximum level of gene expression (ecdysone receptor and luciferase gene) of compound to maximum level of gene expression with GSTM-E expressed as RMFI; format: functional
T1 sequence (whole entry): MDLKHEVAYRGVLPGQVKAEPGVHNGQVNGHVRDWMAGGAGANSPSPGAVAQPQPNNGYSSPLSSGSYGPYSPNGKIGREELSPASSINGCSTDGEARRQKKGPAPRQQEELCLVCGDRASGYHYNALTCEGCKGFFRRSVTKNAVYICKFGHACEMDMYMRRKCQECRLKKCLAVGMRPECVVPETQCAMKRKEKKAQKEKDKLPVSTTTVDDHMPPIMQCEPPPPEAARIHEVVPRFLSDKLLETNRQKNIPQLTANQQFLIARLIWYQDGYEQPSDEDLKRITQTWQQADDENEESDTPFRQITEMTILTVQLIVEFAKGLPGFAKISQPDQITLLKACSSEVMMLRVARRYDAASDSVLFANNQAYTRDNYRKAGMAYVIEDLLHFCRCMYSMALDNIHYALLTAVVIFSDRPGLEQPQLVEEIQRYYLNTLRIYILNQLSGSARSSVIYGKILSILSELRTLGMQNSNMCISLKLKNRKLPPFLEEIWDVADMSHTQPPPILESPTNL
How it was run: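 CHO clone 27-63 stably carries GAL4 DBD–CfEcR(DEF) plus VP16–RXR/LmUSP chimera, selected with Zeocin. A GAL4-RE luciferase reporter was added and selected with hygromycin. Cells plated at 2.5 × 10⁴ cells/mL. DMSO ligand stocks diluted 300-fold, tested at 8 concentrations from 33 to 0.01. Luciferase measured 48 h after treatment. RMFI is maximum expression relative to that of the standard agonist control.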

[2] = molecular target: T2, Ecdysone receptor (Choristoneura fumiferana, UniProt O77240); assay: Dose affording 50% of maximum transactivation for ecdysone receptor from Choristoneura fumiferana (CfEcR) and a luciferase reporter gene in CHO cells; format: functional, cell-based
T2 sequence (O77240 whole entry): T1 sequence (whole entry)
How it was run: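 CHO cells stably carrying GAL4 DBD(1-147)-CfEcR(DEF) and VP16-bRXR-LmUSP chimera cassettes (Zeocin selection), plus GAL4 RE-luciferase reporter (clone 27-63, hygromycin). Cells plated at 2.5 × 10⁴ cells mL⁻¹. DMSO ligand stocks diluted 300-fold; 8 concentrations, 33 to 0.01. Luciferase read 48 h after treatment. Value is the dose giving 50% of maximum transactivation.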

[3] = molecular target: T3, Ecdysone receptor (Bombyx mori, UniProt P49881); assay: Dose affording 50% of maximum transactivation for ecdysone receptor from Bombyx mori (BmEcR) and a beta-galactosidase reporter gene in HEK293 cell-line; format: functional, cell-based
T3 sequence (P49881 whole entry): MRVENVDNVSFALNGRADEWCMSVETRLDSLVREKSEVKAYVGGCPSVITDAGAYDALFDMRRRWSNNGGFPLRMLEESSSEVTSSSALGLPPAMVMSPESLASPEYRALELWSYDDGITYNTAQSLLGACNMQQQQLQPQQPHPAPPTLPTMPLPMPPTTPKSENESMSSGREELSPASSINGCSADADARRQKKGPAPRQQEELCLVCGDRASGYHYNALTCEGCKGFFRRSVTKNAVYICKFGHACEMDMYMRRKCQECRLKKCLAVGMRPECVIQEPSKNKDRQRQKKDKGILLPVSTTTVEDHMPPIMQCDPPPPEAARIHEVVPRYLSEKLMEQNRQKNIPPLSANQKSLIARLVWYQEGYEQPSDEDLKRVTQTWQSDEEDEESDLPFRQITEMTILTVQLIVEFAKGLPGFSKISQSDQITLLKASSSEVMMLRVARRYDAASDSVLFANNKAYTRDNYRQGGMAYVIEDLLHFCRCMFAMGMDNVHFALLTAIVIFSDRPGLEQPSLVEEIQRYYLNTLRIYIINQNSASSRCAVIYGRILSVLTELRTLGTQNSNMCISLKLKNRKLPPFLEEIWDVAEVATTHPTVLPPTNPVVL
How it was run: (§1)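 HEK-293 clone Z3 stably expressing BmEcR with a β-galactosidase reporter, selected with G418 (450) and puromycin (100 ng/mL). Cells seeded at 2.5 × 10⁴ cells/mL and held 24 h at 37 °C in 5% CO₂. Ligands came from 10 mM DMSO stocks diluted […] in medium, with final DMSO 0.03%. Bioluminescent β-gal read at 48 h, room temperature. Fold induction is treated RLU over DMSO RLU. EC50 is the dose giving 50% of maximum transactivation. RMFI is maximum expression relative to that of the standard agonist control.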

[4] = molecular target: T4, Ecdysone receptor (Bombyx mori) (UniProt P49881); assay: Ratio of maximum level of gene expression (ecdysone receptor and beta-galactosidase receptor) of compound to maximum level of gene expression with GSTM-E expressed as RMFI; format: functional; how it was run: as §1
T4 sequence (whole entry): T3 sequence (P49881 whole entry)

Structure (SMILES) | Ratio [1] | EC50 [2] | EC50 [3] | Ratio [4]
CCC(CC)(NC(=O)c1cccc(OC)c1C)C(=O)c1cc(C)cc(C)c1 | 0.54 | 6.23 µM | 4.53 µM | 0.61
COc1ccccc1C(=O)C1(NC(=O)c2cccc(OC)c2C)CCCCCC1 | 0.66 | 3.36 µM | 1.94 µM | 0.78
CCc1c(OC)cccc1C(=O)NN(C(=O)c1cc(C)cc(C)c1)C(C)(C)C | 1 | 0.41 µM | 0.25 µM | 1
COc1cccc(C(=O)NC2(C(=O)c3cc(C)cc(C)c3)CCCCCC2)c1C | 0.88 | 2.97 µM | 1.61 µM | 0.69
COc1cccc(C(=O)NN(C(=O)c2cc(C)cc(C)c2)C(C)(C)C)c1C [METHOXYFENOZIDE] | 1.02 | 0.28 µM | 0.1 µM | 1.03
COc1cccc(C(=O)NC2(C(=O)c3cc(C)cc(C)c3)CCCCC2)c1C | 0.96 | 1.11 µM | 1.41 µM | 0.99
COc1cccc(C(=O)NC2(C(=O)c3cc(C)cc(C)c3)CCC2)c1C | 0.89 | 10 µM | 8.52 µM | 0.69
COc1ccccc1C(=O)C1(NC(=O)c2cccc(OC)c2C)CCCC1 | 0.67 | 6.61 µM | 5.16 µM | 0.7
COc1cccc(C(=O)NC2(C(=O)c3cc(C)cc(C)c3)CC2)c1C | 0.09 | 33.3 µM | 20.4 µM | 0.22
COc1cccc(C(=O)NC2(C(=O)c3cc(C)cc(C)c3)CCOCC2)c1C | 0.96 | 10 µM | 10 µM | 0.18
COc1ccccc1C(=O)C1(NC(=O)c2cccc(OC)c2C)CCCCC1 | 0.71 | 1.03 µM | 0.98 µM | 0.84
COc1cccc(C(=O)NC2(C(=O)c3cc(C)cc(C)c3)CCS(=O)(=O)CC2)c1C | 0.04 | 30 µM | 15 µM | 0.1
COc1cccc(C(=O)NC(C)(C)C(=O)c2cc(C)cc(C)c2)c1C | 0.29 | 41.9 µM | 10 µM | 0.17
Cc1cc(C)cc(C(=O)C2(NC(=O)c3ccc4c(c3C)OCO4)CCCCC2)c1 | 0.91 | 3.22 µM | 3.68 µM | 0.81
CCc1ccc(C(=O)NC2(C(=O)c3cc(C)cc(C)c3)CCCCC2)cc1 |  |  | 1.51 µM | 0.63
CCc1c(C(=O)NC2(C(=O)c3cc(C)cc(C)c3)CCCCC2)ccc2c1OCCO2 | 0.91 | 0.39 µM | 0.74 µM | 0.89
COc1cccc(C(=O)NC2(C(=O)c3cc(C)cc(C)c3)CCCC2)c1C | 0.86 | 1.91 µM | 1.87 µM | 0.85
CCc1c(OC)cccc1C(=O)NC1(C(=O)c2cc(C)cc(C)c2)CCCCC1 | 0.89 | 1.25 µM | 1.81 µM | 0.85
COc1cccc(C(=O)NC2(C(=O)c3cc(C)cc(C)c3)CCSCC2)c1C | 0.85 | 1.8 µM | 1.6 µM | 0.98
